According to ChEMBL document CHEMBL3992547, “Antimicrobial activity of rhodanine-3-acetic acid derivatives” (Bioorg Med Chem, 2017):
Converted amounts (≈) assume the structure as drawn. The source made the active and inactive calls. The calls are words filed in the database; no cut-off is given here.

Assays:
Candida tropicalis [1] = assay: Antifungal activity against Candida tropicalis 156 after 24 hrs by microdilution broth assay; format: functional; details: Candida tropicalis, 156, 24 h
Summary of the method: (§1)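 Broth microdilution per CLSI M27-A3 and M38-A2 in RPMI 1640 with glutamine, buffered to pH 7.0 with MOPS. Compounds are diluted in DMSO. Final inoculum is 5 × 10³ CFU/mL for yeasts and 0.5–5 × 10⁴ CFU/mL for moulds. Plates are incubated in the dark at 35 °C in humid air and read visually and/or at 540 nm after 24 and 48 h. MIC is ≥80% growth reduction (IC₈₀) for yeasts and ≥50% (IC₅₀) for filamentous fungi.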

Nakaseomyces glabratus [2] = assay: Antifungal activity against Candida glabrata 20/I after 24 hrs by microdilution broth assay; format: functional; summary of the method: as §1
Candida albicans [3] = assay: Antifungal activity against Candida albicans ATCC 44859 after 48 hrs by microdilution broth assay; format: functional; details: ATCC 44859, 48 h; summary of the method: as §1
[4] = tested on: Trichophyton mentagrophytes; assay: Antifungal activity against Trichophyton mentagrophytes 445 after 72 hrs by microdilution broth assay; format: functional; details: Trichophyton mentagrophytes, 445, 72 h
Summary of the method: (§2)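 Broth microdilution per CLSI M38-A2 in RPMI 1640 with glutamine, buffered to pH 7.0 with MOPS, with DMSO as diluent. Final inoculum is 0.5–5 × 10⁴ CFU/mL. Plates are incubated in the dark at 35 °C in humid air and read visually and/or at 540 nm after 72 and 120 h. MIC is at least 50% growth reduction versus control.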

Candida albicans [5] = assay: Antifungal activity against Candida albicans ATCC 44859 after 24 hrs by microdilution broth assay; format: functional; details: ATCC 44859, 24 h; summary of the method: as §1
Aspergillus fumigatus [6] = assay: Antifungal activity against Aspergillus fumigatus 231 after 48 hrs by microdilution broth assay; format: functional; details: Aspergillus fumigatus, 231, 48 h; summary of the method: as §1
[7] = tested on: Trichophyton mentagrophytes; assay: Antifungal activity against Trichophyton mentagrophytes 445 after 120 hrs by microdilution broth assay; format: functional; details: Trichophyton mentagrophytes, 445, 120 h; summary of the method: as §2
Trichosporon asahii [8] = assay: Antifungal activity against Trichosporon asahii 1188 after 48 hrs by microdilution broth assay; format: functional; details: Trichosporon asahii, 1188, 48 h; summary of the method: as §1
Candida tropicalis [9] = assay: Antifungal activity against Candida tropicalis 156 after 48 hrs by microdilution broth assay; format: functional; details: Candida tropicalis, 156, 48 h; summary of the method: as §1
Trichosporon asahii [10] = assay: Antifungal activity against Trichosporon asahii 1188 after 24 hrs by microdilution broth assay; format: functional; details: Trichosporon asahii, 1188, 24 h; summary of the method: as §1
Aspergillus fumigatus [11] = assay: Antifungal activity against Aspergillus fumigatus 231 after 24 hrs by microdilution broth assay; format: functional; details: Aspergillus fumigatus, 231, 24 h; summary of the method: as §1
Nakaseomyces glabratus [12] = assay: Antifungal activity against Candida glabrata 20/I after 48 hrs by microdilution broth assay; format: functional; summary of the method: as §1
Pseudomonas aeruginosa = assay: Antibacterial activity against Pseudomonas aeruginosa CCM 1961 up to 500 uM incubated for 24 to 48 hrs under dark condition by microdilution broth assay; format: functional
Summary of the method: (§3)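 Broth microdilution per M07-A07, modified, in Mueller-Hinton broth adjusted to pH 7.4 (±0.2). Inoculum is prepared in sterile water to McFarland 0.5 (1.5 × 10⁸ CFU/mL). Plates are incubated in the dark at 35 °C in humid air. MIC is read after 24 and 48 h as at least 95% growth reduction versus control (IC₉₅).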

Klebsiella pneumoniae [13] = assay: Antibacterial activity against ESBL positive Klebsiella pneumoniae J 14368/08 up to 500 uM incubated for 24 to 48 hrs under dark condition by microdilution broth assay; format: functional; summary of the method: as §3
Mycobacterium kansasii [14] = assay: Antimycobacterial activity against Mycobacterium kansasii isolate 6509/96 after 21 days by micromethod; format: functional; details: isolate 6509/96, 504 h
[15] = Solubility of the compound in Sula's semisynthetic medium up to 1 mM; format: physicochemical
Mycobacterium avium [16] = assay: Antimycobacterial activity against Mycobacterium avium 330/88 measured after 14 days by micromethod; format: functional; details: 330/88, 336 h
Mycobacterium kansasii [17] = assay: Antimycobacterial activity against Mycobacterium kansasii isolate 6509/96 after 7 days by micromethod; format: functional; details: isolate 6509/96, 168 h
Mycobacterium kansasii [18] = assay: Antimycobacterial activity against Mycobacterium kansasii isolate 235/80 after 14 days by micromethod; format: functional; details: isolate 235/80, 336 h
Pichia kudriavzevii = assay: Antifungal activity against Candida krusei E28 after 24 to 48 hrs hrs by microdilution broth assay; format: functional; summary of the method: as §1
Lichtheimia corymbifera = assay: Antifungal activity against Absidia corymbifera 272 after 24 to 48 hrs hrs by microdilution broth assay; format: functional; summary of the method: as §1
[19] = tested on: Mycobacterium tuberculosis; assay: Antimycobacterial activity against Mycobacterium tuberculosis H37Rv 331/88 measured after 21 days by micromethod; format: functional; details: H37Rv 331/88, 504 h
[20] = tested on: Mycobacterium tuberculosis; assay: Antimycobacterial activity against Mycobacterium tuberculosis H37Rv 331/88 measured after 14 days by micromethod; format: functional; details: H37Rv 331/88, 336 h
Mycobacterium kansasii [21] = assay: Antimycobacterial activity against Mycobacterium kansasii isolate 6509/96 after 14 days by micromethod; format: functional; details: isolate 6509/96, 336 h
Klebsiella pneumoniae [22] = assay: Antibacterial activity against Klebsiella pneumoniae D 11750/08 up to 500 uM incubated for 24 to 48 hrs under dark condition by microdilution broth assay; format: functional; summary of the method: as §3
Mycobacterium kansasii [23] = assay: Antimycobacterial activity against Mycobacterium kansasii isolate 235/80 after 7 days by micromethod; format: functional; details: isolate 235/80, 168 h
Mycobacterium avium [24] = assay: Antimycobacterial activity against Mycobacterium avium 330/88 measured after 21 days by micromethod; format: functional; details: 330/88, 504 h
Mycobacterium kansasii [25] = assay: Antimycobacterial activity against Mycobacterium kansasii isolate 235/80 after 21 days by micromethod; format: functional; details: isolate 235/80, 504 h
Staphylococcus aureus [26] = assay: Antibacterial activity against methicillin-resistant Staphylococcus aureus H 5996/08 incubated for 24 hrs under dark condition by microdilution broth assay; format: functional; details: H 5996/08, 24 h
Summary of the method: (§4)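 Microdilution broth method modified per M07-A07, in Mueller-Hinton broth adjusted to pH 7.4 (±0.2). Inoculum made in sterile water to 0.5 McFarland (1.5 × 10⁸ CFU/mL). Plates incubated in the dark at 35 °C in a humid atmosphere, with reads at 24 and 48 h. MIC taken as at least 95% growth reduction (IC₉₅) versus control.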

[27] = tested on: Staphylococcus epidermidis; assay: Antibacterial activity against Staphylococcus epidermidis H 6966/08 incubated for 24 hrs under dark condition by microdilution broth assay; format: functional; details: H 6966/08, 24 h; summary of the method: as §3
Staphylococcus aureus [28] = assay: Antibacterial activity against methicillin-resistant Staphylococcus aureus H 5996/08 incubated for 48 hrs under dark condition by microdilution broth assay; format: functional; details: H 5996/08, 48 h; summary of the method: as §4
Staphylococcus aureus [29] = assay: Antibacterial activity against Staphylococcus aureus CCM 4516/08 incubated for 48 hrs under dark condition by microdilution broth assay; format: functional; details: CCM 4516/08, 48 h; summary of the method: as §3
[30] = tested on: Staphylococcus epidermidis; assay: Antibacterial activity against Staphylococcus epidermidis H 6966/08 incubated for 48 hrs under dark condition by microdilution broth assay; format: functional; details: H 6966/08, 48 h; summary of the method: as §3
Escherichia coli [31] = assay: Antibacterial activity against Escherichia coli CCM 4517 incubated for 48 hrs under dark condition by microdilution broth assay; format: functional; details: CCM 4517, 48 h; summary of the method: as §3
Staphylococcus aureus [32] = assay: Antibacterial activity against Staphylococcus aureus CCM 4516/08 incubated for 24 hrs under dark condition by microdilution broth assay; format: functional; details: CCM 4516/08, 24 h; summary of the method: as §3
Enterococcus [33] = assay: Antibacterial activity against Enterococcus sp. J 14365/08 incubated for 24 hrs under dark condition by microdilution broth assay; details: J 14365/08, 24 h
Enterococcus [34] = assay: Antibacterial activity against Enterococcus sp. J 14365/08 incubated for 48 hrs under dark condition by microdilution broth assay; details: J 14365/08, 48 h
Escherichia coli [35] = assay: Antibacterial activity against Escherichia coli CCM 4517 incubated for 24 hrs under dark condition by microdilution broth assay; format: functional; details: CCM 4517, 24 h; summary of the method: as §3

| SMILES | MIC80 (Candida tropicalis [1]) [µM] | MIC80 (Nakaseomyces glabratus [2]) [µM] | MIC80 (Candida albicans [3]) [µM] | MIC50 [4] [µM] | Activity (Pseudomonas aeruginosa) | Activity (Klebsiella pneumoniae [13]) | MIC (Mycobacterium kansasii [14]) [µM] | solubility [15] | MIC (Mycobacterium avium [16]) [µM] | MIC (Mycobacterium kansasii [17]) [µM] | MIC (Mycobacterium kansasii [18]) [µM] | Activity (Pichia kudriavzevii) | Activity (Lichtheimia corymbifera) | MIC [19] [µM] | MIC [20] [µM] | MIC (Mycobacterium kansasii [21]) [µM] | Activity (Klebsiella pneumoniae [22]) | MIC (Mycobacterium kansasii [23]) [µM] | MIC (Mycobacterium avium [24]) [µM] | MIC (Mycobacterium kansasii [25]) [µM] | further results |
| --- | --- | --- | --- | --- | --- | --- | --- | --- | --- | --- | --- | --- | --- | --- | --- | --- | --- | --- | --- | --- | --- |
| OC(Cn1cncn1)(Cn1cncn1)c1ccc(F)cc1F [FLUCONAZOLE] | > 500 | 62.5 (≈ 19.1 µg/mL) | 0.24 (≈ 0.0735 µg/mL) | 7.81 (≈ 2.39 µg/mL) |  |  |  |  |  |  |  |  |  |  |  |  |  |  |  |  | MIC80 (Candida albicans [5]): 0.24 µM (≈ 0.0735 µg/mL); MIC50 (Aspergillus fumigatus [6]): > 500 µM; MIC50 [7]: 125 µM (≈ 38.3 µg/mL); MIC80 (Trichosporon asahii [8]): 500 µM (≈ 153 µg/mL); MIC80 (Candida tropicalis [9]): > 500 µM; MIC80 (Trichosporon asahii [10]): 250 µM (≈ 76.6 µg/mL); MIC50 (Aspergillus fumigatus [11]): > 500 µM; MIC80 (Nakaseomyces glabratus [12]): 500 µM (≈ 153 µg/mL) |
| O=C(O)CN1C(=O)/C(=C/c2ccccn2)SC1=S | ≥ 0.98 | ≥ 0.98 | ≥ 0.98 | ≥ 0.98 | inactive | inactive | 1000 (≈ 280 µg/mL) | Soluble | 1000 (≈ 280 µg/mL) | 500 (≈ 140 µg/mL) | 1000 (≈ 280 µg/mL) | inactive | inactive | 500 (≈ 140 µg/mL) | 250 (≈ 70.1 µg/mL) | 500 (≈ 140 µg/mL) | inactive | 500 (≈ 140 µg/mL) | 1000 (≈ 280 µg/mL) | 1000 (≈ 280 µg/mL) | MIC80 (Candida albicans [5]): ≥ 0.98 µM; MIC50 (Aspergillus fumigatus [6]): ≥ 0.98 µM; MIC50 [7]: ≥ 0.98 µM; MIC80 (Trichosporon asahii [8]): ≥ 0.98 µM; MIC80 (Candida tropicalis [9]): ≥ 0.98 µM; MIC80 (Trichosporon asahii [10]): ≥ 0.98 µM; MIC50 (Aspergillus fumigatus [11]): ≥ 0.98 µM; MIC80 (Nakaseomyces glabratus [12]): ≥ 0.98 µM |
| O=C(O)CN1C(=O)/C(=C/c2cccc(O)c2)SC1=S |  |  |  |  | inactive | inactive | 1000 (≈ 295 µg/mL) | Soluble | > 1000 | 500 (≈ 148 µg/mL) | 1000 (≈ 295 µg/mL) | inactive | inactive | 1000 (≈ 295 µg/mL) | 1000 (≈ 295 µg/mL) | 1000 (≈ 295 µg/mL) | inactive | 1000 (≈ 295 µg/mL) | > 1000 | 1000 (≈ 295 µg/mL) | MIC95 (Staphylococcus aureus [26]): 500 µM (≈ 148 µg/mL); MIC95 [27]: > 500 µM; MIC95 (Staphylococcus aureus [28]): > 500 µM; MIC95 (Staphylococcus aureus [29]): > 500 µM; MIC95 [30]: > 500 µM; MIC95 (Escherichia coli [31]): > 500 µM; MIC95 (Staphylococcus aureus [32]): > 500 µM; MIC95 (Enterococcus [33]): 500 µM (≈ 148 µg/mL); MIC95 (Enterococcus [34]): > 500 µM; MIC95 (Escherichia coli [35]): > 500 µM |
| O=C(CN1C(=O)/C(=C/c2ccccn2)SC1=S)Nc1ccc(Cl)cc1 |  |  |  |  | inactive | inactive | > 250 | Soluble | > 250 | > 250 | > 250 | inactive | inactive | > 250 | > 250 | > 250 | inactive | > 250 | > 250 | > 250 | MIC95 (Staphylococcus aureus [26]): > 125 µM; MIC95 [27]: > 125 µM; MIC95 (Staphylococcus aureus [28]): > 125 µM; MIC95 (Staphylococcus aureus [29]): > 125 µM; MIC95 [30]: > 125 µM; MIC95 (Escherichia coli [31]): > 125 µM; MIC95 (Staphylococcus aureus [32]): > 125 µM; MIC95 (Enterococcus [33]): 125 µM (≈ 48.7 µg/mL); MIC95 (Enterococcus [34]): > 125 µM; MIC95 (Escherichia coli [35]): > 125 µM |
